Laboratory results as given in BindingDB's records for doi:10.1016/j.bmc.2013.02.060 (National Institute On Drug Abuse and The National Institute …, 2013).

Biological target: Delta-type opioid receptor (Homo sapiens, UniProt P41143)
Assay: Displacement of [3H]DADLE from human recombinant delta opioid receptor expressed in CHO cell membranes after 2 hrs by liquid scintillation counting analysis
Procedure, shortened: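 Human DOR stably expressed in CHO cells; washed membranes (~30 µg protein/tube) incubated with ~2 nM [3H]DADLE and 10 drug concentrations in 50 mM Tris-HCl pH 7.4 with protease inhibitors, 2 h at 25 °C. Levallorphan defined nonspecific binding.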

Delta-type opioid receptor, sequence (P41143 whole entry): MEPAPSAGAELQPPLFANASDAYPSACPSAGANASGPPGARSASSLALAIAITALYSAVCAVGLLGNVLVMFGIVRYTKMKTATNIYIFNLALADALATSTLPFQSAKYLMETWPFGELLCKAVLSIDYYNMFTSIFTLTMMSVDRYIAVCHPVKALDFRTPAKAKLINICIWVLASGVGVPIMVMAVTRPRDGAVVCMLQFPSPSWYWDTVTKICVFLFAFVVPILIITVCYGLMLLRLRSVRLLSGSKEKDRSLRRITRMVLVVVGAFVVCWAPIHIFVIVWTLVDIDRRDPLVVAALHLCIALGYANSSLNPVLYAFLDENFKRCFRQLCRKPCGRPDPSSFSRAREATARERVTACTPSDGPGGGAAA

SMILES | Ki [nM]
Oc1ccc2c(c1)[C@]1(CCc3ccccc3)CCN(CCc3ccccc3)C[C@@H]1O2 | 39
CN1CC[C@@]2(CCc3ccc(F)cc3)c3cc(O)ccc3O[C@H]2C1 | 128
CN1CC[C@@]2(C)c3cc(O)ccc3O[C@H]2C1 | > 10000
CN1CC[C@@]2(CCCCCc3ccccc3)c3cc(O)ccc3O[C@H]2C1 | 75
Oc1ccc2c(c1)[C@]1(CCc3ccccc3)CCN(CCc3cccc(C(F)(F)F)c3)C[C@@H]1O2 | 63
Oc1ccc2c(c1)[C@]1(CCc3ccccc3)CCN(CCc3ccccc3C(F)(F)F)C[C@@H]1O2 | 136
Oc1ccc2c(c1)[C@]1(CCc3ccccc3)CCN(CC3CC3)C[C@@H]1O2 | 24
Oc1ccc2c(c1)[C@]1(CCc3ccccc3)CCN(CCCc3ccccc3)C[C@@H]1O2 | 111
CCCC[C@@]12CCN(C)C[C@@H]1Oc1ccc(O)cc12 | 207
Oc1ccc2c(c1)[C@]1(CCc3ccccc3)CCN(CCc3ccc(C(F)(F)F)cc3)C[C@@H]1O2 | 26
Oc1ccc2c(c1)[C@]1(CCc3ccccc3)CCN(CCc3ccc(F)cc3)C[C@@H]1O2 | 34
Oc1ccc2c(c1)[C@]1(CCc3ccccc3)CCN(CCc3ccccc3F)C[C@@H]1O2 | 26
CN1CC[C@@]2(CCc3ccccc3F)c3cc(O)ccc3O[C@H]2C1 | 52
